ChEMBL document CHEMBL1156077, “Piperazinyl-glutamate-pyrimidines as potent P2Y12 antagonists for inhibition of platelet aggregation” (Bioorg Med Chem Lett, 2009)

Columns and labels:
P2Y purinoceptor 12 [1] = target: T1, P2Y purinoceptor 12 (Homo sapiens, UniProt Q9H244); test: Binding affinity at human recombinant P2Y12 receptor expressed in CHO cells by radioligand binding assay; assay type: cell-based
Summary of the method: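 Washed membranes from CHO cells transfected with synthetic human P2Y12 gene. Compounds as 7-point threefold dilutions, triplicate, 1 h at room temperature. Nonspecific binding defined with 300 nM 2-MeSADP. Filtered, washed with ice-cold Tris pH 7.4. Single-site fit; IC50 converted to Ki by Cheng–Prusoff, geometric mean of n≥2.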

[2] = Selectivity for human P2Y12 receptor over P2Y1
[3] = Selectivity for human P2Y12 receptor over P2Y13
P2Y purinoceptor 12 [4] = target: T1, P2Y purinoceptor 12; test: Ratio of compound IC50 to AZD-6140 IC50 for P2Y12 receptor in human platelet rich plasma assessed as inhibition of ADP-induced platelet aggregation by light transmission aggregometry
Summary of the method: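 Human platelet-rich plasma was pre-incubated 5 min at 37 °C with compound across seven concentrations (10 down to 0.156). Aggregation was started with ADP (20, final) and followed by light transmission at 626 nm for 15 min at 37 °C. Duplicate concentration-response data were read at the 15-min end-point. IC50 was divided by the IC50 of AZD-6140 run on the same plate.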

P2Y purinoceptor 12 [5] = target: T1, P2Y purinoceptor 12; test: Ratio of compound IC50 to thienopyrimidine IC50 for P2Y12 receptor in human platelet rich plasma assessed as inhibition of ADP-induced platelet aggregation by light transmission aggregometry
Summary of the method: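 Human platelet-rich plasma was pre-incubated 5 min at 37 °C with compound across seven concentrations (10 down to 0.156). Aggregation was started with ADP (20, final) and followed by light transmission at 626 nm for 15 min at 37 °C. Duplicate concentration-response data were read at the 15-min end-point. IC50 was divided by the IC50 of the thienopyrimidine reference run on the same plate.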

T1 sequence (Q9H244 whole entry): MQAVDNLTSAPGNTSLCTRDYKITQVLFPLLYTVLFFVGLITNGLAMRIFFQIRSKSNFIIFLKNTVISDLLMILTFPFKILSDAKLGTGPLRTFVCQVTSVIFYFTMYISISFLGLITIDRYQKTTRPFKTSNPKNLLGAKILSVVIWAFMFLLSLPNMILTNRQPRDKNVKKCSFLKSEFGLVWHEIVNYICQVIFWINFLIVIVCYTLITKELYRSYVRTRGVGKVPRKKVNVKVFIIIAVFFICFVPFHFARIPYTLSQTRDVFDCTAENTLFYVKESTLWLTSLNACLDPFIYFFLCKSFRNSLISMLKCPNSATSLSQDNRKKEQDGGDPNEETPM

Row | Compound | Ki (P2Y purinoceptor 12 [1]) [nM] | fold change (FC) [2] | fold change (FC) [3] | Ratio IC50 (P2Y purinoceptor 12 [4]) | Ratio IC50 (P2Y purinoceptor 12 [5])
1 | CCCCCOC(=O)N1CCN(C(=O)[C@H](CCC(=O)O)NC(=O)c2nc(-c3ccccc3)cc(N3CCNCC3)n2)CC1 | 22 | > 340 | > 340 | 6 | 1.1
2 | CCCCOC(=O)N1CCN(C(=O)[C@H](CCC(=O)O)NC(=O)c2cc(OCC3CCN(C)CC3)nc(-c3ccccc3)n2)CC1 | 15 | > 340 | > 340 | 3.7 | 0.9
3 | CCCCCOC(=O)N1CCN(C(=O)[C@H](CCC(=O)O)NC(=O)c2cc(N3CCC(C(=O)N(C)C)CC3)nc(-c3ccccc3)n2)CC1 | 2.5 | > 340 | > 340 | 0.3 | 0.1
4 | CCCCCOC(=O)N1CCN(C(=O)[C@H](CCC(=O)O)NC(=O)c2cc(N3CCN(C(C)=O)CC3)nc(-c3ccccc3)n2)CC1 | 3.7 | > 340 | > 340 | 1 | 0.3
5 | CCCCCOC(=O)N1CCN(C(=O)[C@H](CCC(=O)O)NC(=O)c2nc(-c3ccccc3)cc(N3CCC(CNC)CC3)n2)CC1 | 11 | > 340 | > 340 | 1 | 0.4
6 | CCCCCOC(=O)N1CCN(C(=O)[C@H](CCC(=O)O)NC(=O)c2cc(OCCN(CC)CC)nc(-c3ccccc3)n2)CC1 | 27 | > 340 | > 340 | 17 | 2.4
7 | CCCCCOC(=O)N1CCN(C(=O)[C@H](CCC(=O)O)NC(=O)c2nc(-c3ccccc3)cc(N3CCN(C(C)=O)CC3)n2)CC1 | 29 | > 340 | > 340 | 8.9 | 1.8
8 | CCCCCOC(=O)N1CCN(C(=O)[C@H](CCC(=O)O)NC(=O)c2cc(N3CCN(CC(=O)N(C)C)CC3)nc(-c3ccccc3)n2)CC1 | 2.6 | > 340 | > 340 | 0.5 | 0.1
9 | CCCCCOC(=O)N1CCN(C(=O)[C@H](CCC(=O)O)NC(=O)c2cc(OCC3CCNCC3)nc(-c3ccccc3)n2)CC1 | 2.2 | > 340 | > 340 | 1.7 | 0.3
10 | CCCCOC(=O)N1CCN(C(=O)[C@H](CCC(=O)O)NC(=O)c2cc(N3CCC(C(=O)N(C)C)CC3)nc(-c3ccccc3)n2)CC1 | 1.3 | > 340 | > 340 | 1.1 | 0.2
11 | CCCCCOC(=O)N1CCN(C(=O)[C@H](CCC(=O)O)NC(=O)c2nc(-c3ccccc3)cc(N3CCN(CCOC)CC3)n2)CC1 | 12 | > 340 | > 340 | 8.3 | 1.6
12 | CCCCOC(=O)N1CCN(C(=O)[C@H](CCC(=O)O)NC(=O)c2cc(OC3CCN(C(C)C)CC3)nc(-c3ccccc3)n2)CC1 | 19 | > 340 | > 340 | 2.8 | 0.8
13 | CCCCCOC(=O)N1CCN(C(=O)[C@H](CCC(=O)O)NC(=O)c2nc(-c3ccccc3)cc(N3CCC(CNCC)CC3)n2)CC1 | 11 | > 340 | > 340 | 1.6 | 0.4
14 | CCCCCOC(=O)N1CCN(C(=O)[C@H](CCC(=O)O)NC(=O)c2nc(-c3ccccc3)cc(N3CCC(CCN)CC3)n2)CC1 | 3 | > 340 | > 340 | 1.9 | 0.4
15 | CCCCOC(=O)N1CCN(C(=O)[C@H](CCC(=O)O)NC(=O)c2cc(N3CCC(CCOC)CC3)nc(-c3ccccc3)n2)CC1 | 2 | > 340 | > 340 | 2.1 | 0.5
16 | CCCCOC(=O)N1CCN(C(=O)[C@H](CCC(=O)O)NC(=O)c2cc(N3CCC(C(=O)N4CCCC4)CC3)nc(-c3ccccc3)n2)CC1 | 0.7 | > 340 | > 340 | 0.4 | 0.08
17 | CCCCCOC(=O)N1CCN(C(=O)[C@H](CCC(=O)O)NC(=O)c2cc(N3CC(O)C3)nc(-c3ccccc3)n2)CC1 | 2.5 | > 340 | > 340 | 4.6 | 0.8
18 | CCCCCOC(=O)N1CCN(C(=O)[C@H](CCC(=O)O)NC(=O)c2nc(-c3ccccc3)cc(N3CCC(N)CC3)n2)CC1 | 8.4 | > 340 | > 340 | 3.1 | 0.6
19 | CCCCCOC(=O)N1CCN(C(=O)[C@H](CCC(=O)O)NC(=O)c2nc(OCC3CCN(C)CC3)cc(-c3ccccc3)n2)CC1 | 12 | > 340 | > 340 | 4.4 | 0.8
20 | CCCCCOC(=O)N1CCN(C(=O)[C@H](CCC(=O)O)NC(=O)c2cc(N3CCC(CCOC)CC3)nc(-c3ccccc3)n2)CC1 | 10.2 | > 340 | > 340 | 5.4 | 1.3
21 | CCCCOC(=O)N1CCN(C(=O)[C@H](CCC(=O)O)NC(=O)c2cc(N3CCC(N4CCOCC4)CC3)nc(-c3ccccc3)n2)CC1 | 1.3 | > 340 | > 340 | 1.1 | 0.2
22 | CCCCCOC(=O)N1CCN(C(=O)[C@H](CCC(=O)O)NC(=O)c2cc(N3CCC(CN4CCCC4=O)CC3)nc(-c3ccccc3)n2)CC1 | 0.99 | > 340 | > 340 | 2 | 0.4
23 | CCCCCOC(=O)N1CCN(C(=O)[C@H](CCC(=O)O)NC(=O)c2cc(N3CCC(CCN4CCCC4)CC3)nc(-c3ccccc3)n2)CC1 | 2.1 | > 340 | > 340 | 0.5 | 0.1
24 | CCCCCOC(=O)N1CCN(C(=O)[C@H](CCC(=O)O)NC(=O)c2nc(-c3ccccc3)cc(N3CCN(CC(=O)N(C)C)CC3)n2)CC1 | 6.8 | > 340 | > 340 | 3.5 | 0.8
25 | CCCCCOC(=O)N1CCN(C(=O)[C@H](CCC(=O)O)NC(=O)c2cc(N3CC(OCC)C3)nc(-c3ccccc3)n2)CC1 | 1.2 | > 340 | > 340 | 3.4 | 1
26 | CCCCCOC(=O)N1CCN(C(=O)[C@H](CCC(=O)O)NC(=O)c2cc(N3CCC(CCN(C)C)CC3)nc(-c3ccccc3)n2)CC1 | 2.8 | > 340 | > 340 | 0.4 | 0.1
27 | CCCCCOC(=O)N1CCN(C(=O)[C@H](CCC(=O)O)NC(=O)c2cc(N3CCC(N4CCOCC4)CC3)nc(-c3ccccc3)n2)CC1 | 2.9 | > 340 | > 340 | 0.7 | 0.2
28 | CCCCOC(=O)N1CCN(C(=O)[C@H](CCC(=O)O)NC(=O)c2cc(OCC3CCCO3)nc(-c3ccccc3)n2)CC1 (stereo not given in full) | 55 | > 340 | > 340 | 3.8 | 1.4
